Measurements of several laboratories.
Cell line: MOLM-13
Observed: cell growth or viability

| SMILES | technique | tested at | time | quantity | result |
| --- | --- | --- | --- | --- | --- |
| Cc1n[nH]c2ccc3nc(-c4ccc(C(=O)NCCN(C)C)cc4F)c4c(c3c12)CCCC4 | – | – | 72 h | GI50 | 47 nM |
| NCCCC(=O)Nc1ccccc1/N=c1\cc(-c2ccc3c(c2)OCO3)oc2ccccc12 | CCK-8 | 1 µM | – | inhibition | 0.08% |
| c1ccc(Oc2ccc(Nc3ccc4ncc(OCC5CCNCC5)nc4c3)cc2)cc1 | XTT | – | 7 days | EC50 | 1400 nM |
| Cc1cc2c(C(N)=O)cccc2n1-c1nc2c(c(NCc3ccccc3)n1)CCCN2 | – | – | 72 h | IC50 | 800 nM |
| CC(C)(C)[C@H](N)C(=O)Nc1ccccc1/N=c1\cc(-c2ccc3c(c2)OCCO3)oc2cc(F)ccc12 | CCK-8 | 1 µM | – | inhibition | 6.65% |
| Cc1cc2c(C(=O)O)cccc2n1-c1nc2c(c(NCc3ccccc3)n1)CCCN2 | – | – | 72 h | IC50 | 400 nM |
| COc1ccc2/c(=N/c3ccccc3NC(=O)N3CCOCC3)cc(-c3ccc4c(c3)OCCO4)oc2c1 | CCK-8 | 1 µM | – | inhibition | 3.11% |
| Cc1n[nH]c2ccc3nc(-c4ccc(C(=O)NCCN(C)C)cc4)c4c(c3c12)CCCCC4 | – | – | 72 h | GI50 | 187 nM |
| c1cc(N2CCCCC2)ccc1Nc1cc2ncc(OCC3CCNCC3)nc2cc1-c1ccc(N2CCCCC2)cc1 | XTT | – | 7 days | EC50 | 2800 nM |
| CN(C)CCNC(=O)c1ccc(-c2nc3ccc4[nH]ncc4c3c3c2CCCC3)c(F)c1 | – | – | 72 h | GI50 | 262 nM |
| CC1(C)CCC(CN2CCN(c3ccc(C(=O)NS(=O)(=O)c4ccc(NCC5CCOCC5)c([N+](=O)[O-])c4)c(Oc4cnc5[nH]ccc5c4)c3)CC2)=C(c2ccc(Cl)cc2)C1 | – | – | – | GI50 | 10 nM |
| Fc1ccc(Oc2ccc(Nc3ccc4ncc(OCC5CCNCC5)nc4c3)cc2)cc1 | XTT | – | 7 days | EC50 | 1600 nM |
| CCNc1nc2ccc(-c3c/c(=N\c4ccccc4NC(=O)CCN)c4ccccc4o3)cc2o1 | CCK-8 | 1 µM | – | inhibition | 12.2% |
| c1cc(N2CCCC2)ccc1-c1cc2ncc(OCC3CCNCC3)nc2cc1-c1ccc(N2CCCC2)cc1 | XTT | – | 7 days | EC50 | 1700 nM |
| CC(C)(C)c1cc(NC(=O)Nc2ccc(-c3cn4c(n3)sc3cc(OCCN5CCOCC5)ccc34)cc2)no1 | – | – | 72 h | GI50 | 9 nM |
